According to ChEMBL document CHEMBL4732226, “Discovery of a potent G-protein-coupled receptor 119 agonist for the treatment of type 2 diabetes” (Bioorg Med Chem, 2021):

How the values were obtained:
[1] = target: T1, Glucose-dependent insulinotropic receptor (Homo sapiens, UniProt Q8TDV5); test: Agonist activity at human GPR119 stably transfected in CHO-K1 cells assessed as increase in cAMP stimulation after 1 hr by enzyme immunoassay; assay type: functional, cell-based
T1 sequence (Q8TDV5 whole entry): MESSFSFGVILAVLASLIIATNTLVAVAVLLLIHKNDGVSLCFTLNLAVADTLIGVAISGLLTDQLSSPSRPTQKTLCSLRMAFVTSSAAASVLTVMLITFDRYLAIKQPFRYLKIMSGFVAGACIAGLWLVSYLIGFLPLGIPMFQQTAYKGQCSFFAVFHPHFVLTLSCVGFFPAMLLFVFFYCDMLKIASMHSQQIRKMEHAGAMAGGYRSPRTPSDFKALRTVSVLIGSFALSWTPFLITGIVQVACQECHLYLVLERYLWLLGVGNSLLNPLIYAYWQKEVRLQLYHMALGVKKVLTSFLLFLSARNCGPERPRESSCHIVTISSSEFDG

[2] = target: T2, Glucose-dependent insulinotropic receptor (Homo sapiens) (UniProt Q8TDV5); test: Agonist activity at human GPR119 stably transfected in CHO-K1 cells assessed as increase in cAMP stimulation after 1 hr by enzyme immunoassay relative to AR231453; assay type: functional, cell-based
T2 sequence (whole entry): T1 sequence (Q8TDV5 whole entry)

[3] = test system: Mus musculus; test: Antidiabetic activity in glucose-stimulated […] mouse assessed as reduction in blood glucose level at 50 mg/kg, po pretreated for 30 mins followed by glucose-stimulation and measured up to 120 mins by OGTT method relative to control; assay type: functional; set-up: scale not given: the % may be the effect or the level left; conditions: 0.5 h
How it was run: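 C57 mice aged 6–8 weeks were grouped by non-fasting glucose and fasted overnight. Single oral dose of 50 mg/kg; 30 min later basal bleed and oral glucose 3 g/kg. Serum glucose taken at 20, 40, 60 and 120 min. Change in glucose AUC calculated.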

[4] = Tmax in Sprague-Dawley rat at 25 mg/kg, po up to 24 hrs; assay type: ADME, organism-based; conditions: in vivo
How it was run: (§1)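 Male SD rats fasted overnight, water ad libitum, fed 4 h after dosing. Single oral gavage of 25 mg/kg as a homogeneous suspension in 0.5% Tween 80 in 0.5% Na-CMC. Blood drawn into Na-heparin tubes at 0.25, 0.5, 1, 2, 4, 6, 8 and 24 h; plasma stored at -70°C. Parameters by non-compartmental analysis, with C0 taken as zero and BLQ samples set to zero.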

[5] = Cmax in Sprague-Dawley rat at 25 mg/kg, po up to 24 hrs; assay type: ADME, organism-based; set-up: route oral, dose 25 mg/kg, time <=24; conditions: in vivo; how it was run: as §1
[6] = Half life in Sprague-Dawley rat at 25 mg/kg, po up to 24 hrs; assay type: ADME, organism-based; conditions: in vivo; how it was run: as §1
[7] = Elimination rate constant in Sprague-Dawley rat at 25 mg/kg, po up to 24 hrs; assay type: ADME, organism-based; conditions: in vivo; how it was run: as §1
[8] = AUC(0 to t) in Sprague-Dawley rat at 25 mg/kg, po up to 24 hrs; assay type: ADME, organism-based; set-up: route oral, dose 25 mg/kg, time <=24; conditions: in vivo; how it was run: as §1
[9] = AUC(0 to infinity) in Sprague-Dawley rat at 25 mg/kg, po up to 24 hrs; assay type: ADME, organism-based; set-up: route oral, dose 25 mg/kg, time <=24; conditions: in vivo; how it was run: as §1

Row | Structure (SMILES) | EC50 ([1]; read-out: EC50) | Emax ([2]; filed as agonist) | also measured
1 | Cc1c(Oc2ccc(/C=C3\SC(=O)NC3=O)cc2)ncnc1OC1CCN(C(=O)OCC(C)C)CC1 | 75.1 nM | 70.2% | Activity [3]: 24%
2 | CC(C)COC(=O)N1CCC(Oc2cc(Oc3ccc(/C=C4\SC(=O)NC4=O)cc3)ncn2)CC1 | 745 nM | 51% | 
3 | CCOC(=O)N1CCC(Oc2ncnc(Oc3cccc(/C=C4\SC(=O)NC4=O)c3)c2C)CC1 |  |  | EC50 ([1]; cho-k1): Not Active
4 | O=C1NC(=O)/C(=C/c2ccc(Oc3cc(OC4CCN(C(=O)OCc5ccccc5)CC4)ncn3)cc2)S1 | 107 nM | 88.3% | 
5 | COC(=O)N1CCC(Oc2cc(Oc3cccc(/C=C4\SC(=O)NC4=O)c3)ncn2)CC1 | 1870 nM |  | Emax [2]: 33.7%
6 | COC(=O)N1CCC(Oc2ncnc(Oc3cccc(/C=C4\SC(=O)NC4=O)c3)c2C)CC1 |  |  | EC50 ([1]; cho-k1): Not Active
7 | Cc1c(Oc2cccc(/C=C3\SC(=O)NC3=O)c2)ncnc1OC1CCN(C(=O)OCC(C)C)CC1 |  |  | EC50 ([1]; cho-k1): Not Active
8 | CCOC(=O)N1CCC(Oc2cc(Oc3cccc(/C=C4\SC(=O)NC4=O)c3)ncn2)CC1 | 819 nM | 43.3% | 
9 | COC(=O)N1CCC(Oc2cc(Oc3ccc(/C=C4\SC(=O)NC4=O)cc3)ncn2)CC1 |  |  | EC50 ([1]; cho-k1): Not Active
10 | CC(C)COC(=O)N1CCC(Oc2cc(Oc3cccc(/C=C4\SC(=O)NC4=O)c3)ncn2)CC1 | 720 nM | 62.4% | 
11 | Cc1c(Oc2ccc(/C=C3\SC(=O)NC3=O)cc2)ncnc1OC1CCN(C(=O)OC(C)(C)C)CC1 |  | 68.8% | Activity [3]: 34.6%; Tmax [4]: 2.25 h; Cmax [5]: 835 ng/mL; half-life [6]: 4.37 h; k el at 24 h [7]: 4.44e-05 s⁻¹; AUC(0-t) at 24 h [8]: 8110 ng·h/mL; AUC(0-inf) [9]: 8310 ng·h/mL
12 | COC(=O)N1CCC(Oc2ncnc(Oc3ccc(/C=C4\SC(=O)NC4=O)cc3)c2C)CC1 | 1410 nM | 53.3% | 
13 | O=C1NC(=O)/C(=C/c2cccc(Oc3cc(OC4CCN(C(=O)OCc5ccccc5)CC4)ncn3)c2)S1 | 153 nM | 98.3% | 
14 | Cc1c(Oc2ccc(/C=C3\SC(=O)NC3=O)cc2)ncnc1OC1CCN(C(=O)OCc2ccccc2)CC1 | 805 nM | 43.3% | 
15 | CC(C)(C)OC(=O)N1CCC(Oc2cc(Oc3ccc(/C=C4\SC(=O)NC4=O)cc3)ncn2)CC1 |  | 122% | 
16 | CC(C)(C)OC(=O)N1CCC(Oc2cc(Oc3cccc(/C=C4\SC(=O)NC4=O)c3)ncn2)CC1 | 125 nM | 78.3% | 
17 | CCOC(=O)N1CCC(Oc2cc(Oc3ccc(/C=C4\SC(=O)NC4=O)cc3)ncn2)CC1 | 790 nM | 51.8% | 
18 | Cc1c(Oc2cccc(/C=C3\SC(=O)NC3=O)c2)ncnc1OC1CCN(C(=O)OCc2ccccc2)CC1 | 106 nM | 138% | 
19 | CC(C)c1noc(C2CCN(c3ncnc(Nc4ccc(S(C)(=O)=O)cc4F)c3[N+](=O)[O-])CC2)n1 | 6 nM | 100% | 
20 | CCOC(=O)N1CCC(Oc2ncnc(Oc3ccc(/C=C4\SC(=O)NC4=O)cc3)c2C)CC1 | 157 nM | 141% | 
